An excerpt weighted towards active compounds, which were near 1.8% of everything screened.
CHRM5 PAM: human M5 muscarinic receptor positive allosteric modulators, primary screen, CHO-K1 cells, Fluo-8 calcium fluorescence; Muscarinic acetylcholine receptor M5 (Homo sapiens), P08912; hit rate 0.3% among 360,000; activation, % at 3 µM; CHO-K1 hM5, ACh EC20 PAM; 0% = ACh EC20, 100% = ACh EC100;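 active = activation above the run cutoff, the mean activation of all test compounds plus 3 SD, cut at about 18% in these data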
Target sequence (P08912 whole entry, looked up): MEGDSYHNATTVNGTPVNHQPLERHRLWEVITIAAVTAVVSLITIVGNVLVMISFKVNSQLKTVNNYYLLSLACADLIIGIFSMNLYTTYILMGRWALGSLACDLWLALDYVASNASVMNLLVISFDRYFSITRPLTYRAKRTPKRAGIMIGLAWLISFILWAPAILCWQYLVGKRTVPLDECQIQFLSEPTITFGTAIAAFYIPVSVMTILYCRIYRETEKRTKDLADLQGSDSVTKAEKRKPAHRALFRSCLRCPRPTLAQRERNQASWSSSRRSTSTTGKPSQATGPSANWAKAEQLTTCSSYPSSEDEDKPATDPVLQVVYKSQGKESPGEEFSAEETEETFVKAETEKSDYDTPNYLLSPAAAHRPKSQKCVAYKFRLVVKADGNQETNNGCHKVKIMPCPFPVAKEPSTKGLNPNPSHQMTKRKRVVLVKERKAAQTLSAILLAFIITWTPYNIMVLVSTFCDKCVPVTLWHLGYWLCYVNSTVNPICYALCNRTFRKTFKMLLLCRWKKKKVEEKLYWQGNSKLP
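Replicates: One well per compound, no replicates | System: Human M5 receptor in CHO-K1 cells | Benchmarks: Low control EC20 acetylcholine (0%), high control EC100 acetylcholine (100%) | Probe or stimulus: Acetylcholine, EC20 level | Times: Fluo-8 loading 80 min at 37 °C plus 30 min room temperature | Signal: Intracellular calcium via Fluo-8 fluorescence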
M5 antag: human M5 muscarinic receptor antagonists, primary screen, CHO cells, Fluo-8 calcium fluorescence. Muscarinic acetylcholine receptor M5 (Homo sapiens), P08912. CHO-hM5 cells, ACh EC80. inhibition, % at 3 µM. hit rate 0.59% among 360,000. AID 624040, 2012;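 active = inhibition above a per-plate cutoff, the mean of that plate's test compounds plus 3 SD, cut at about 27% in these data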;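 note: 0% = acetylcholine EC80 with DMSO and 100% = DMSO without agonist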
M5 ag: human M5 muscarinic receptor agonists, primary screen, CHO-K1 cells, Fluo-8 calcium fluorescence | AID 624037, 2012 | CHO-K1 hM5 cells; 0% DMSO wells, 100% maximal acetylcholine response | Muscarinic acetylcholine receptor M5 (Homo sapiens), P08912 | hit rate 0.19% among 360,000 | activation, % at 3 µM;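 active = activation above the run's mean over test compounds plus 3 SD, cut at about 23% in these data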;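 note: signal is peak over basal fluorescence ratio across the kinetic read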
M4 antag: human M4 muscarinic receptor antagonists, primary screen, CHO cells, Fluo-8 calcium fluorescence; CHO-hM4 cells, ACh EC80; inhibition, % at 3 µM; hit rate 0.73% among 360,000; AID 624125, 2012;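 active = inhibition above its plate's cutoff, the mean inhibition of sample wells plus 3 SD, cut at about 27% in these data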;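 note: 0% = acetylcholine EC80 with DMSO and 100% = DMSO without agonist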
CHRM4 PAM: human M4 muscarinic receptor positive allosteric modulators, primary screen, CHO-K1 cells, Fluo-8 calcium fluorescence | Muscarinic acetylcholine receptor M4 (Homo sapiens), P08173 | CHO-K1 hM4/Gqi5, ACh EC20; 0% = ACh EC20, 100% = maximal ACh | activation, % at 3 µM | hit rate 0.4% among 360,000 | AID 624126, 2012;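 active = activation above its plate's cutoff, the mean activation of sample wells plus 3 SD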
M4 ag: human M4 muscarinic receptor agonists, primary screen, CHO-K1 cells, Fluo-8 calcium fluorescence; AID 624127, 2012; hit rate 0.14% among 360,000; activation, % at 3 µM; Muscarinic acetylcholine receptor M4 (Homo sapiens), P08173; CHO-K1 hM4/Gqi5; vehicle 0%, full acetylcholine response 100%;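 active = activation above the run mean over all test wells plus 3 SD, cut at about 32% in these data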;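 note: peak over basal fluorescence ratio per well then scaled between controls; 0% = DMSO wells and 100% = acetylcholine at EC100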
Starred values were filed as active, the others as inactive.

SMILES	CHRM5 PAM	M5 antag	M5 ag	M4 antag	CHRM4 PAM	M4 ag
CCOC(=O)[C@@]1(C#N)[C@@H]2C=CC(C(N)=O)=CN2[C@@H](C(N)=O)[C@@H]1c1cccc(Cl)c1	31*	-13	-4	-15	3	2
CC[N+](C)(CC)CCCOC(=O)C(O)(c1ccccc1)C1CCCCC1 (stereo not drawn)	-33	98*	-11	99*	-24	1
c1ccc2c[n+](CCCCCCCCCC[n+]3ccc4ccccc4c3)ccc2c1	-16	3	-7	27*	-10	1
O=C(NCCN1CCC2(CC1)C(=O)NCN2c1cccc(F)c1)c1ccc2ccccc2c1	-25	99*	52*	101*	-18	107*
Cc1ccc(C(C)C)c(OCC#CCN2CCCC2)c1	-32	44*	-15	32*	-26	0
CC1CCC(NCCc2ccc3c(c2)OCO3)CC1 (stereo not drawn)	-12	-2	-6	32*	-12	2
CC1CN(c2ccc([N+](=O)[O-])cc2Cl)CCN1 (stereo not drawn)	-5	14	-3	-11	0	2
CN1[C@@H]2CC[C@H]1CC(OC(=O)C1C=Nc3ccccc31)C2 (stereo partly drawn)	-6	4	-1	9	-12	2
c1ccc(CNC2CN3CCC2CC3)cc1 (stereo not drawn)	-33	16	-9	9	-8	1
O=[N+]([O-])c1cc(-n2cnnn2)c(O)c([N+](=O)[O-])c1	10	4	1	3	30*	1
C[N+]12CCC(CC1)C(C(O)(c1ccccc1)c1cccs1)C2 (stereo not drawn)	-16	94*	-7	94*	-33	1
O=C(O)Cn1cc(C(=O)c2ccccc2F)c2ccccc21	1	5	-2	-10	12	0
C[C@]12CCC3C(CC[C@H]4C[C@@H](O)CC[C@]34C)[C@H]1C=CC2=O (stereo partly drawn)	1	4	0	-16	15*	2
Nc1cc(C(=O)Nc2ccccc2F)ccc1N1CC2CC(C1)c1cccc(=O)n1C2 (stereo not drawn)	2	1	1	-13	6	2
CN1C(=O)CCC2(C)C1=CCC1C2CCC2(C)C1CCC2(C)O (stereo not drawn)	18*	-7	4	-4	13	2
C#CCOC(=O)C1=CCCN(C)C1	-16	97*	97*	74*	-19	70*
Cc1ccc(C[n+]2c(-c3ccc(C)cc3)cc(-c3ccc(C)cc3)cc2-c2ccc(C)cc2)cc1	-29	37*	3	21	-3	19
CCN(CC)c1ccc(/C=C2\C(=O)NC(=S)N(C)C2=O)o1	-8	13	37*	8	-9	12
COC(=O)C1=C(c2ccccc2)C[C@@H]2CC[C@H]1N2C	-39	63*	-11	21	-20	1
N#Cc1ccc(NC(=O)CN2CCN(C(=O)c3cccs3)CC2)cc1Cl	-11	9	3	-13	-9	24
CC1(C)CSC(=NCc2ccccc2)N1	-19	9	26*	19	-28	64*
COc1cccc(-n2c(C)nc3ccccc3c2=O)c1	-5	-3	0	-7	27*	0
Cn1cc(C(O)CN2CCCCC2)c2ccccc21 (stereo not drawn)	0	8	-1	4	-1	1
[O-]c1ccccc1-[n+]1c(-c2ccccc2)cc(-c2ccccc2)cc1-c1ccccc1	-9	8	-12	17	-9	4
COC(=O)C1=C(C(=O)OC)C2OC1c1cc3ccccc3cc12	-7	17	0	96*	-10	14
SMILES	CHRM5 PAM	M5 antag	M5 ag	M4 antag	CHRM4 PAM	M4 ag
COC(=O)C1=C(c2ccc(F)cc2F)C[C@@H]2CC[C@H]1N2C(=O)NCc1ccc(C(F)(F)F)cc1	-8	12	-5	-10	-7	9
COC(=O)C1=C(c2ccc(S(C)(=O)=O)cc2)C[C@@H]2CC[C@H]1N2C(=O)NCc1ccc(F)cc1	-2	18	0	-2	4	0
CC1=C(C)CN2CC(C#N)=C(N)C2C1 (stereo not drawn)	-3	-6	3	-18	14	1
COC(=O)C(O)(c1ccc(NC(=S)NC(=O)c2ccc(Cl)cc2Cl)cc1)C(F)(F)F (stereo not drawn)	-8	15	11	11	-19	16
CCCC[N+]1(C)[C@@H]2CC(OC(=O)[C@H](CO)c3ccccc3)C[C@H]1[C@@H]1O[C@@H]12 (stereo partly drawn)	-18	72*	-2	92*	-19	0
COc1ccc(CCN)cc1OC	-4	5	1	8	-7	0
CCOC(=O)[C@]12Cc3cc(C)ccc3[C@H]1N(C1CCCCC1)C(=O)c1cc(OC)ccc12	8	18	50*	65*	-2	1
c1cc2c(cc1CCNC1C3CC4CC(C3)CC1C4)OCO2 (stereo not drawn)	-11	3	-6	23	-9	3
CCOC(=O)[C@]12Cc3c(cc(OC)c(OC)c3OC)[C@H]1N(CCC(=O)OC)C(=O)c1ccccc12	-3	7	1	1	0	0
CC(C)n1cc(C(=O)N(CC(=O)NC2CCCC2)Cc2ccccc2)cn1	-2	-2	0	-6	6	1
COc1ccccc1Sc1ccccc1CC(C)N (stereo not drawn)	2	8	-5	8	9	10
Oc1cc2c(cc1CN1CCN(c3ccc(F)cc3)CC1)OCO2	-9	12	-2	10	-4	1
CCCOC(=O)c1ccc(-[n+]2c(-c3ccccc3)cc(-c3ccccc3)cc2-c2ccccc2)cc1	-41	31*	-8	46*	-14	5
O=C(Nc1ccc(F)cc1)c1c(O)c2c(n(Cc3ccccc3)c1=O)CCCC2	-3	-7	-1	14	21*	2
O=c1[nH]c(=S)n(-c2ccccc2)c(O)c1/C=N/N1CCCCC1c1cccnc1 (stereo not drawn)	-2	3	5	-1	11	2
COc1ccc2ccccc2c1CNCCc1ccccc1	18*	-4	-4	5	-4	5
